According to paper PMC6289288 (Journal of hazardous materials, 2018):
Like-named read-outs stand apart in the source and are kept apart here.

Tests used:
[1] = tested on: H1299, a human lung cell line; assay: MTS cytotoxicity assay; type: cell-based; conditions: read-out: MTS IC50 72 h; H1299, 72 h, mean ± SD, n = 2–7
[2] = Measured at pH 8; ref Palos Pacheco et al. [25]; cited from earlier work
[3] = tested on: Aliivibrio fischeri; assay: Microtox acute toxicity assay; type: cell-based; conditions: n=3, mean ± SD
Summary of the method: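 Aliivibrio fischeri bioluminescence assay, run in triplicate. A 2 mM stock was osmotically adjusted and then 1:1 serially diluted in Microtox diluent to 9 concentrations (3.5–889 μM). Diluent alone served as the toxicant-free control. Light output was read before mixing with bacteria and again at 5, 15 and 30 min. EC50 is the concentration halving bioluminescence relative to the control at each time point.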

[4] = tested on: H1299, a human lung cell line; assay: xCELLigence Real-Time Cell Analysis; type: cell-based; conditions: read-out: xCELLigence IC50 72 h; H1299, 72 h, n=3, mean ± SD
[5] = tested on: Zebrafish (Danio rerio) embryos; assay: Zebrafish embryo developmental toxicity assay; type: in vivo; conditions: for Zebrafish mortality: 120 hpf
Summary of the method: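 Embryos with intact chorions were exposed from 6 to 120 hpf in embryo medium to 0.064–640 μM test compound. All wells contained 0.64% DMSO, and there were 32 embryos per concentration and control. Plates were kept at 28 °C in the dark. At 24 hpf, mortality, developmental delay, spontaneous movement and notochord were scored. At 120 hpf, mortality, edemas, morphological abnormalities, circulation, swim bladder and touch response were scored.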

[6] = laboratory settings; cited from earlier work
[7] = read-out: Microtox EC50 5 min, 5 min exposure
[8] = read-out: Microtox EC50 15 min, 15 min exposure
[9] = read-out: Microtox EC50 30 min, 30 min exposure

| Compound | IC50 [1] [µM] | Area [2] [Å^2 molecule^−1] | CMC [2] [µM] | Minimum Surface Tension [2] [mN m^−1] | EC50 [3, 7] [µM] | EC50 [3, 8] [µM] | EC50 [3, 9] [µM] | IC50 [4] [µM] | Zebrafish mortality ([5]; 640 μM, n = 32, exposure from 6 to 120 hpf) | Developmental effects (22 developmental endpoints) ([5]; 0.064–640 μM, 24 and 120 hpf) | Biodegradability [6] | Zebrafish mortality ([5]; 6.4 μM, n = 32) [%] |
| --- | --- | --- | --- | --- | --- | --- | --- | --- | --- | --- | --- | --- |
| CCCCCCCC(CC(=O)O)OC(=O)CC(CCCCCCC)O[C@@H]1O[C@@H](C)[C@H](O)[C@@H](O)[C@H]1O (stereo partly drawn) [Rha-C10-C10 (S,R), rhamnosyl-β-hydroxydecanoyl-β-hydroxydecanoate] | 103 ± 31.9 | 105 ± 4 | 180 ± 24 | 28.5 ± 0.2 | 61.9 ± 4.7 | 39.6 ± 2.9 | 36.6 ± 2.9 | 111 ± 6.2 |  |  |  |  |
| CCCCCCCC(CC(=O)O)OC(=O)CC(CCCCCCC)O[C@@H]1O[C@@H](C)[C@H](O)[C@@H](O)[C@H]1O (stereo partly drawn) [Rha-C10-C10 (R,R), rhamnosyl-β-hydroxydecanoyl-β-hydroxydecanoate] | 129.7 ± 1.1 | 119 ± 10 | 270 ± 77 | 28.1 ± 0.2 | 78.7 ± 4 | 53.8 ± 3.3 | 47.3 ± 1.2 | 122 ± 9.1 | not associated with mortality | no developmental effects |  |  |
| CCCCC(CC)COC(=O)CC(C(=O)OCC(CC)CCCC)S(=O)(=O)O (stereo not shown) [bis-(2-ethylhexyl) sulfosuccinate (DOSS), bis-(2-ethylhexyl) sulfosuccinate] |  |  |  |  |  |  |  |  |  |  | biodegradable |  |
| CCCCCCCC(CC(=O)O)OC(=O)CC(CCCCCCC)O[C@@H]1O[C@@H](C)[C@H](O)[C@@H](O)[C@H]1O (stereo partly drawn) [Rha-C10-C10 (S,S), rhamnosyl-β-hydroxydecanoyl-β-hydroxydecanoate] | 125 ± 18.6 | 94 ± 8 | 201 ± 51 | 29.5 ± 0.2 | 64.3 ± 8.5 | 42.6 ± 4.4 | 38.8 ± 3.7 | 108 ± 5.3 |  |  |  | 19 |
